# Assay results published in the M2OR odorant receptor database.
# Numbering of substitutions follows the chain as printed.
# Biological target: T1, OR2W1 (Homo sapiens) (UniProt Q9Y3N9)
# T1 sequence (whole entry): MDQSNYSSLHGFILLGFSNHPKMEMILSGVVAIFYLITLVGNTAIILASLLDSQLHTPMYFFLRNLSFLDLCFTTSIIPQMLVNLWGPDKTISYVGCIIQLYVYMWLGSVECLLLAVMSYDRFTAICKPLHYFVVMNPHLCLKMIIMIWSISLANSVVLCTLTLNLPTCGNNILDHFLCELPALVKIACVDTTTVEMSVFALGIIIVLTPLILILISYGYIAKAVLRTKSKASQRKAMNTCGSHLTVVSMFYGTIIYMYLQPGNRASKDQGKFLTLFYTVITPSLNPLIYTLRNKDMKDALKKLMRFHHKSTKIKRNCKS
# Conditions: stereoisomer not certain
# Summary of the method: (§1)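 Each receptor–molecule pair is labelled responsive or non-responsive (inactive) according to whether the original authors judged the measured signal statistically different from baseline. The data were taken from the main text and supplementary material of published papers and checked for typos and inconsistencies. Assay methods differed by source, with transient luciferase assays in mammalian cell lines being common.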
# 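Further: active if original authors judged signal statistically different from baseline.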
row,SMILES,odorant receptor agonist call
1,COC(=O)C=Cc1ccccc1,active
2,CCC=CCCC=CCO,active
3,COCCC(C)(C)S,active
4,CCCCCCC=CC=O,active
5,SCc1cccs1,active
6,CCCCC=CC=O,active
7,CC=Cc1ccc(OC)cc1,active
8,CCCCCCCC1CCC(=O)O1 (stereo not drawn),active
9,CCCCCC=CC=CC=O,active
10,CCCCCC1CCC(=O)O1 (stereo not drawn),active
11,CCCCC(=O)OCC,active
12,CCC=CCCC=O,active
13,CCC=CCCOC(C)=O,active
14,CCOC(=O)C=Cc1ccccc1,active
15,OCC=Cc1ccccc1,active
16,C=CC(O)CCCCC (stereo not drawn),active
17,CCCCCC(=O)OCC,active
18,CCCCCC=CCCC=O,active

row,SMILES,odorant receptor agonist call
1,CCCC(=O)OC,active
2,C=C(C)c1ccc(C)cc1,active
3,CCCSSSCCC,active
4,C=C1CCC2(C(C)C)CC12 (stereo not drawn),active
5,CCOC(=O)CC(C)C,active
6,CC1=CCC(C(C)C)C=C1 (stereo not drawn),active
7,CCC=CCCC=CC=O,active
8,CCCCCCO,active
9,CCCSSSC,active
10,CC(C)c1ccc(C=O)cc1,active
11,CCC(C)COC(C)=O (stereo not drawn),inactive
12,C=Cc1ccc(O)cc1,active
13,CCCC1CCCC(=O)O1 (stereo not drawn),active
14,CSSCc1ccccc1,active
15,c1coc(CSCc2ccco2)c1,active
16,CCCCC=CC=CC=O,active
17,CCOC(=O)C1CCCCC1,active
18,CSCc1ccccc1,active

# System: T2, OR2W1
# T2 sequence (whole entry): T1 sequence (whole entry) with D296N
# Conditions: stereoisomer not certain
# Summary of the method: as §1
row,SMILES,odorant receptor agonist call
1,COC(=O)C=Cc1ccccc1,active
2,CCC=CCCC=CCO,active
3,COCCC(C)(C)S,active
4,CCCCCCC=CC=O,active
5,SCc1cccs1,active
6,CCCCC=CC=O,active
7,CC=Cc1ccc(OC)cc1,active
8,CCCCCCCC1CCC(=O)O1 (stereo not drawn),active
9,CCCCCC=CC=CC=O,active
10,CCCCCC1CCC(=O)O1 (stereo not drawn),active
11,CCCCC(=O)OCC,active
12,CCC=CCCC=O,active
13,CCC=CCCOC(C)=O,active
14,CCOC(=O)C=Cc1ccccc1,active
15,OCC=Cc1ccccc1,active
16,C=CC(O)CCCCC (stereo not drawn),active
17,CCCCCC(=O)OCC,active
18,CCCCCC=CCCC=O,active

row,SMILES,odorant receptor agonist call
1,CCCC(=O)OC,active
2,C=C(C)c1ccc(C)cc1,active
3,CCCSSSCCC,active
4,C=C1CCC2(C(C)C)CC12 (stereo not drawn),active
5,CCOC(=O)CC(C)C,active
6,CC1=CCC(C(C)C)C=C1 (stereo not drawn),active
7,CCC=CCCC=CC=O,active
8,CCCCCCO,active
9,CCCSSSC,active
10,CC(C)c1ccc(C=O)cc1,active
11,CCC(C)COC(C)=O (stereo not drawn),active
12,C=Cc1ccc(O)cc1,active
13,CCCC1CCCC(=O)O1 (stereo not drawn),active
14,CSSCc1ccccc1,active
15,c1coc(CSCc2ccco2)c1,active
16,CCCCC=CC=CC=O,active
17,CCOC(=O)C1CCCCC1,active
18,CSCc1ccccc1,active

# System: T3, OR2W1
# T3 sequence (whole entry): T1 sequence (whole entry) with M81V
# Conditions: stereoisomer not certain
# Summary of the method: as §1
row,SMILES,odorant receptor agonist call
1,COC(=O)C=Cc1ccccc1,active
2,CCC=CCCC=CCO,active
3,COCCC(C)(C)S,inactive
4,CCCCCCC=CC=O,active
5,SCc1cccs1,active
6,CCCCC=CC=O,inactive
7,CC=Cc1ccc(OC)cc1,active
8,CCCCCCCC1CCC(=O)O1 (stereo not drawn),active
9,CCCCCC=CC=CC=O,active
10,CCCCCC1CCC(=O)O1 (stereo not drawn),active
11,CCCCC(=O)OCC,active
12,CCC=CCCC=O,active
13,CCC=CCCOC(C)=O,active
14,CCOC(=O)C=Cc1ccccc1,active
15,OCC=Cc1ccccc1,active
16,C=CC(O)CCCCC (stereo not drawn),active
17,CCCCCC(=O)OCC,active
18,CCCCCC=CCCC=O,inactive

row,SMILES,odorant receptor agonist call
1,CCCC(=O)OC,active
2,C=C(C)c1ccc(C)cc1,active
3,CCCSSSCCC,inactive
4,C=C1CCC2(C(C)C)CC12 (stereo not drawn),inactive
5,CCOC(=O)CC(C)C,inactive
6,CC1=CCC(C(C)C)C=C1 (stereo not drawn),inactive
7,CCC=CCCC=CC=O,active
8,CCCCCCO,inactive
9,CCCSSSC,active
10,CC(C)c1ccc(C=O)cc1,active
11,CCC(C)COC(C)=O (stereo not drawn),active
12,C=Cc1ccc(O)cc1,active
13,CCCC1CCCC(=O)O1 (stereo not drawn),inactive
14,CSSCc1ccccc1,active
15,c1coc(CSCc2ccco2)c1,active
16,CCCCC=CC=CC=O,active
17,CCOC(=O)C1CCCCC1,inactive
18,CSCc1ccccc1,active
